In ChEMBL document CHEMBL1165965, “Synthesis and structure-activity relationships of 1,2,3,4-tetrahydropyrido[2,3-b]pyrazines as potent and selective inhibitors of the anaplastic lymphoma kinase” (Bioorg Med Chem, 2010):

How the values were obtained:
[1] = molecular target: Serine/threonine-protein kinase MARK1 (Homo sapiens) (UniProt Q9P0L2); test: Inhibition of MARK1 at 1 uM
Procedure, shortened: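 Kinase-panel screen using KINOMEscan technology, with 250–400 kinases per panel. Each compound was tested at a single concentration, and inhibition of each kinase was recorded. Selectivity was summarised as S(90), the fraction of kinases inhibited by more than 90%.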

[2] = molecular target: T1, Serine/threonine-protein kinase D2 (Homo sapiens) (UniProt Q9BZL6); test: Inhibition of PRKD2 at 1 uM
T1 sequence (whole entry): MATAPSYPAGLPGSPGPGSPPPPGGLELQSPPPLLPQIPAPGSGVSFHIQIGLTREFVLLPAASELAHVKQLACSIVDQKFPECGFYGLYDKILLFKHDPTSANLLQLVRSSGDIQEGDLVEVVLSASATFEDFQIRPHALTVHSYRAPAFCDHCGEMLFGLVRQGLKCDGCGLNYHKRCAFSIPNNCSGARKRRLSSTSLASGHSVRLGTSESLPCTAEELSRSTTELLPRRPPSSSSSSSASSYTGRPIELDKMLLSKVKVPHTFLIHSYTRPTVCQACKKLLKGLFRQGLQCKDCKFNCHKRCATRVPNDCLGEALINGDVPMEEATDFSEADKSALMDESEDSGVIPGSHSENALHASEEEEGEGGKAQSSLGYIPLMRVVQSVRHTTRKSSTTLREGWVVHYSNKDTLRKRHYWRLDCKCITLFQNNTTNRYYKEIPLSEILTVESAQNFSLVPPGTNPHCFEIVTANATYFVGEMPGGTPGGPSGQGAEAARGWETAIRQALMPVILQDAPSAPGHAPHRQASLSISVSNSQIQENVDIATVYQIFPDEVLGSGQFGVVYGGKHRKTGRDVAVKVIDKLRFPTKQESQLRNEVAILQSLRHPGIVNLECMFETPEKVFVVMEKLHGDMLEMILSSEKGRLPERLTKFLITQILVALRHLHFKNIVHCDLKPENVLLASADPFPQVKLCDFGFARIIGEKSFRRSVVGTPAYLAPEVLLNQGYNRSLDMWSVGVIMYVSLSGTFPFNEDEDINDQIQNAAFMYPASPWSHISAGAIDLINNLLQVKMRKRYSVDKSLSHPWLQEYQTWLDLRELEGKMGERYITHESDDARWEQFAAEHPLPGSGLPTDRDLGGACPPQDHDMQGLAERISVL

[3] = molecular target: T2, Serine/threonine-protein kinase RIO1 (Homo sapiens) (UniProt Q9BRS2); test: Inhibition of RIOK1 at 1 uM
T2 sequence (whole entry): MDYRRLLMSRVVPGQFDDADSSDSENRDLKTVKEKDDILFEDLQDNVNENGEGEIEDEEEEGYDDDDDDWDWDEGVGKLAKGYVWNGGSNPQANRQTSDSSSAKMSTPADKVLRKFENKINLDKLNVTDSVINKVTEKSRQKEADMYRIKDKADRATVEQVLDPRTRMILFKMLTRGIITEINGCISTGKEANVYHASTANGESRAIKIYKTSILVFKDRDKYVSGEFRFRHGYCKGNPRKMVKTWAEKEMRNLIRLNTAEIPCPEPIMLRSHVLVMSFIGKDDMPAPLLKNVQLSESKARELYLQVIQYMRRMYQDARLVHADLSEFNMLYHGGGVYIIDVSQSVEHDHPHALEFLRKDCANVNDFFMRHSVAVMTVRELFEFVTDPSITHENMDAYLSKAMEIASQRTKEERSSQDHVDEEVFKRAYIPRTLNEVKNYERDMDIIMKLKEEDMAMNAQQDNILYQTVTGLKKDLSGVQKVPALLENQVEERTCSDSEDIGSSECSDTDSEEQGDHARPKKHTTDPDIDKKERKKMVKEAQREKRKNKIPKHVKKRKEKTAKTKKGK

[4] = molecular target: T3, Aurora kinase A (Homo sapiens) (UniProt O14965); test: Inhibition of AURKA at 1 uM
T3 sequence (whole entry): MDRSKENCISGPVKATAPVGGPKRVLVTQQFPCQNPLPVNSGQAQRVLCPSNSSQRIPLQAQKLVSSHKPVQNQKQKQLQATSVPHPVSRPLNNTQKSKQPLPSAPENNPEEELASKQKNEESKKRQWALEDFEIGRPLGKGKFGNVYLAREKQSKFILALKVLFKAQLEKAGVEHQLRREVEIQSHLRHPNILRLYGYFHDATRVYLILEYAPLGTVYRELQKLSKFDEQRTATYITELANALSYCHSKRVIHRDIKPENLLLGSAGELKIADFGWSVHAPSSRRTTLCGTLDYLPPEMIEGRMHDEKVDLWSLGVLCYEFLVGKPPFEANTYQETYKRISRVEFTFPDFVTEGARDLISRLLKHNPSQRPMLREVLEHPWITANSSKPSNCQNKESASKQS
Procedure, shortened: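 Ambit KINOMEscan screen at a single concentration across a 250–400 kinase panel, recorded as percent inhibition. Selectivity was expressed as S(90), the fraction of kinases inhibited >90%.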

[5] = molecular target: Receptor tyrosine-protein kinase erbB-2 (Homo sapiens) (UniProt P04626); test: Inhibition of ERBB2 at 1 uM
Sequence of Receptor tyrosine-protein kinase erbB-2 (Homo sapiens) (P04626 whole entry): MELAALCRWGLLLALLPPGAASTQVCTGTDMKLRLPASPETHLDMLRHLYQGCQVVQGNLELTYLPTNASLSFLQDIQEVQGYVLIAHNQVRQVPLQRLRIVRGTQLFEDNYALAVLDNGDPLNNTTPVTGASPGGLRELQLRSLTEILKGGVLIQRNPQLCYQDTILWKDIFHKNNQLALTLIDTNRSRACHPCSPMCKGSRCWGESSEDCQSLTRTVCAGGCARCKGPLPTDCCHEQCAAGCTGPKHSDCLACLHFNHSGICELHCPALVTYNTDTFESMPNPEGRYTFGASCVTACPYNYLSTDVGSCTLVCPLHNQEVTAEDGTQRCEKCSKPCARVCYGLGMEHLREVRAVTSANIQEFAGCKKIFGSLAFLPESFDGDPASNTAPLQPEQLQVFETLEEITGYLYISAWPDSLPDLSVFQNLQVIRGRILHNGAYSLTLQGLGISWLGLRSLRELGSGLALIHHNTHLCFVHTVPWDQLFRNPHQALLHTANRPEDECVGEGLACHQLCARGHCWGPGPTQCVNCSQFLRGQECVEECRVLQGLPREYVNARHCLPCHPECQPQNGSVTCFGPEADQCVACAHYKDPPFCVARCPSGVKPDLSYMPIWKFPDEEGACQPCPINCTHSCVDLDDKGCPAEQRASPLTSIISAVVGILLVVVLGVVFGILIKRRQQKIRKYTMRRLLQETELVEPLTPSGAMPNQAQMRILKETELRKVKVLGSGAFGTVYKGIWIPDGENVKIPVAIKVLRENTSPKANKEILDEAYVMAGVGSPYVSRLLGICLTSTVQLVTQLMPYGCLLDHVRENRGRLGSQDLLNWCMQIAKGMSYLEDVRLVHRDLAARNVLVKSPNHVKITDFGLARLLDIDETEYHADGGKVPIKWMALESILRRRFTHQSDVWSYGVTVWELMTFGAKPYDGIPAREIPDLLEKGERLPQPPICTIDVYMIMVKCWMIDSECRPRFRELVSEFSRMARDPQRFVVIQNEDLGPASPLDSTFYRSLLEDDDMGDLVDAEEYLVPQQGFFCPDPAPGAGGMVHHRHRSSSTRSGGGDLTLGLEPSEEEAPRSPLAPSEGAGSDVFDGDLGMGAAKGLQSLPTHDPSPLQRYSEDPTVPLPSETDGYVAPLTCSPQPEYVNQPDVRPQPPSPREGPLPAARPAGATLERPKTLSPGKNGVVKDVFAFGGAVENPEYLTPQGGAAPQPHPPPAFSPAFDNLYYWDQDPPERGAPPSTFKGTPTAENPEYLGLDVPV
Procedure, shortened: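 Single-concentration screen using Ambit Bioscience KINOMEscan technology across a panel of 250–400 kinases. Per-kinase inhibition from this screen was summarized as S(90), the fraction of kinases inhibited by more than 90%.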

Sequence of Serine/threonine-protein kinase MARK1 (Homo sapiens) (Q9P0L2 whole entry, looked up): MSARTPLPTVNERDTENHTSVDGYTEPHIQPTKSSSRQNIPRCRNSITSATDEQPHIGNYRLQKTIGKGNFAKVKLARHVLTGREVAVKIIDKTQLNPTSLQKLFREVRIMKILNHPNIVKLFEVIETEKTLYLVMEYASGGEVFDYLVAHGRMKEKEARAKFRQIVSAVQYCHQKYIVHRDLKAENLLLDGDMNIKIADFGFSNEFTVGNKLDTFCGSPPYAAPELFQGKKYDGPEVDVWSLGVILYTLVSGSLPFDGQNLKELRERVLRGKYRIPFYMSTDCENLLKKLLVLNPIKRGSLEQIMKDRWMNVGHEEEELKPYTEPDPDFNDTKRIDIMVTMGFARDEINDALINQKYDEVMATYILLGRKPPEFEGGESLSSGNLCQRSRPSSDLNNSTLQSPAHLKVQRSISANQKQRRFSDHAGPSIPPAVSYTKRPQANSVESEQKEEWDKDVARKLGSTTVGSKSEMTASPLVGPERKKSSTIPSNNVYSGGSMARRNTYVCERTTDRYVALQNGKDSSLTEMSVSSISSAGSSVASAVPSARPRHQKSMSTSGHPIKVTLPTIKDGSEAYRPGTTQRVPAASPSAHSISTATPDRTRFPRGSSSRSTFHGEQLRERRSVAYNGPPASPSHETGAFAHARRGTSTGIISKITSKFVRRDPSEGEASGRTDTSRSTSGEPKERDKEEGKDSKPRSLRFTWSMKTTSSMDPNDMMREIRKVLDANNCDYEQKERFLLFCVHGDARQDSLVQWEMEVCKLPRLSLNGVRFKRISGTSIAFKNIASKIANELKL

| SMILES | inhibition [1] | inhibition [2] | inhibition [3] | inhibition [4] | inhibition [5] |
| --- | --- | --- | --- | --- | --- |
| CN1CCN(c2ccc(-c3cnc4c(c3)N(Cc3cc(F)ccc3F)CCN4)cn2)CC1 | < 50% | < 50% | < 50% | < 50% | < 50% |
| CC(=O)N1CCN(c2cc(-c3cnc4c(c3)N(Cc3cc(Cl)ccc3C(F)(F)F)CCN4)ccn2)CC1 | < 50% | < 50% | < 50% | 68% | < 50% |
| CN1CCN(c2ccc(-c3cnc4c(c3)N(Cc3c(F)ccc(F)c3Cl)CCN4)cn2)CC1 | < 50% | < 50% | < 50% | < 50% | < 50% |
| FC(F)(F)c1ccc(Cl)cc1CN1CCNc2ncc(-c3ccnc(N4CCNCC4)c3)cc21 | < 50% | < 50% | < 50% | 68% | < 50% |
| CN1CCN(c2ccc(-c3cnc4c(c3)N(Cc3cc(Cl)ccc3Cl)CCN4)cn2)CC1 | < 50% | < 50% | < 50% | < 50% | < 50% |
| O=C(c1ccc(-c2cnc3c(c2)N(Cc2cc(Cl)ccc2C(F)(F)F)CCN3)cc1)N1CCC(N2CCCC2)CC1 | < 50% | < 50% | < 50% | 69.5% | < 50% |
| O=C(O)c1ccc(-c2cnc3c(c2)N(Cc2cc(Cl)ccc2C(F)(F)F)CCN3)cc1 | < 50% | < 50% | < 50% | 80.2% | < 50% |
| CN1CCN(c2ccc(-c3cnc4c(c3)N(Cc3cc(Cl)ccc3C(F)(F)F)CCN4)cn2)CC1 | < 50% | < 50% | < 50% | < 50% | < 50% |
| O=C(c1ccc(-c2cnc3c(c2)N(Cc2cc(Cl)ccc2C(F)(F)F)CCN3)cc1)N1CCCCC1 | < 50% | < 50% | < 50% | < 50% | < 50% |
| COC1CCN(C(=O)c2ccc(-c3cnc4c(c3)N(Cc3cc(Cl)ccc3C(F)(F)F)CCN4)cc2)CC1 | < 50% | < 50% | < 50% | < 50% | < 50% |
